According to ChEMBL document CHEMBL1127395, “Synthesis and antimicrobial activity of novel 3-[(aminopyrimidiniumyl)thio]methyl cephalosporins” (1994):
≈ marks a conversion by molar mass, not a printed value.

Experiments:
Citrobacter freundii = test: In vitro minimum inhibitory concentration for Citrobacter freundii (ATCC-8090) by agar dilution method; format: functional; conditions: Citrobacter freundii; read-out: MIC
In short: (§1)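 Two-fold serial dilutions of each compound dispersed in Mueller-Hinton agar; plates spot-inoculated with 2 μL of standard test strain at 10^7 CFU/mL, incubated 37 °C for 20 h; MIC read as lowest concentration inhibiting growth.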

Klebsiella aerogenes = test: In vitro minimum inhibitory concentration for Enterobacter aerogenes (ATCC-29751) by agar dilution method; format: functional; conditions: Klebsiella aerogenes; read-out: MIC; in short: as §1
Proteus vulgaris = test: In vitro minimum inhibitory concentration for Proteus vulgaris (ATCC-6059) by agar dilution method; format: functional; conditions: Proteus vulgaris; read-out: MIC; in short: as §1
Pseudomonas aeruginosa [1] = test: In vitro minimum inhibitory concentration for Pseudomonas aeruginosa (ATCC-27853) by agar dilution method; format: functional; conditions: Pseudomonas aeruginosa; read-out: MIC; in short: as §1
Klebsiella pneumoniae = test: In vitro minimum inhibitory concentration for Klebsiella pneumoniae (ATCC-10031) by agar dilution method; format: functional; conditions: Klebsiella pneumoniae; read-out: MIC
Serratia marcescens = test: In vitro minimum inhibitory concentration for Serratia marcescens (ATCC-27117) by agar dilution method; format: functional; conditions: Serratia marcescens; read-out: MIC; in short: as §1
Staphylococcus aureus [2] = test: In vitro minimum inhibitory concentration for Staphylococcus aureus (ATCC 6538p) by agar dilution method
[3] = system: Staphylococcus epidermidis; test: In vitro minimum inhibitory concentration for Staphylococcus epidermidis (ATCC-12228) by agar dilution method; format: functional; conditions: Staphylococcus epidermidis; read-out: MIC; in short: as §1
Pseudomonas aeruginosa [4] = test: In vitro minimum inhibitory concentration for Pseudomonas aeruginosa (ATCC 10145) by agar dilution method; format: functional; in short: as §1
Escherichia coli = test: In vitro minimum inhibitory concentration for Escherichia coli (ATCC-10536) by agar dilution method; format: functional; conditions: Escherichia coli; read-out: MIC; in short: as §1
Salmonella typhimurium = test: In vitro minimum inhibitory concentration for Salmonella Typhimurium (ATCC-14028) by agar dilution method; format: functional, Salmonella enterica subsp. enterica serovar Typhimurium; conditions: Salmonella enterica; read-out: MIC; in short: as §1
Enterobacter cloacae = test: In vitro minimum inhibitory concentration for Enterobacter cloacae (ATCC-27508) by agar dilution method; format: functional; conditions: Enterobacter cloacae; read-out: MIC; in short: as §1
Staphylococcus aureus [5] = test: In vitro minimum inhibitory concentration for Staphylococcus aureus (ATCC 6538p) by agar dilution method; format: functional; conditions: Staphylococcus aureus, ATCC 6538p; read-out: MIC; in short: as §1

Structure (SMILES)	MIC (Citrobacter freundii) [µg/mL]	MIC (Klebsiella aerogenes) [µg/mL]	MIC (Proteus vulgaris) [µg/mL]	MIC (Pseudomonas aeruginosa [1]) [µg/mL]	MIC (Klebsiella pneumoniae) [µg/mL]	MIC (Serratia marcescens) [µg/mL]	MIC (Staphylococcus aureus [2]) [µg/mL]	MIC [3] [µg/mL]	MIC (Pseudomonas aeruginosa [4]) [µg/mL]	MIC (Escherichia coli) [µg/mL]	MIC (Salmonella typhimurium) [µg/mL]	MIC (Enterobacter cloacae) [µg/mL]	MIC (Staphylococcus aureus [5]) [µg/mL]
CCC[n+]1c(N)cc(N)nc1SCC1=C(C(=O)[O-])N2C(=O)C(NC(=O)/C(=N\OC(C)(C)C(=O)O)c3cnc(N)s3)C2SC1 (configuration not stated)	0.25 (≈ 0.384 µM)	2 (≈ 3.07 µM)	0.06 (≈ 0.0921 µM)	2 (≈ 3.07 µM)	0.13 (≈ 0.199 µM)	0.25 (≈ 0.384 µM)	2 (≈ 3.07 µM)	2 (≈ 3.07 µM)	4 (≈ 6.14 µM)	0.13 (≈ 0.199 µM)	0.25 (≈ 0.384 µM)	0.03 (≈ 0.046 µM)	–
C[n+]1ccc(N)nc1SCC1=C(C(=O)[O-])N2C(=O)C(NC(=O)/C(=N\OC(C)(C)C(=O)O)c3cnc(N)s3)C2SC1 (configuration not stated)	0.03 (≈ 0.0493 µM)	1 (≈ 1.64 µM)	0.06 (≈ 0.0986 µM)	1 (≈ 1.64 µM)	0.03 (≈ 0.0493 µM)	0.06 (≈ 0.0986 µM)	–	2 (≈ 3.29 µM)	2 (≈ 3.29 µM)	0.03 (≈ 0.0493 µM)	0.13 (≈ 0.214 µM)	< 0.008	4 (≈ 6.57 µM)
CC[n+]1c(N)cc(N)nc1SCC1=C(C(=O)[O-])N2C(=O)C(NC(=O)/C(=N\OC(C)(C)C(=O)O)c3cnc(N)s3)C2SC1 (configuration not stated)	0.13 (≈ 0.204 µM)	2 (≈ 3.14 µM)	0.03 (≈ 0.047 µM)	1 (≈ 1.57 µM)	0.06 (≈ 0.0941 µM)	0.13 (≈ 0.204 µM)	–	1 (≈ 1.57 µM)	2 (≈ 3.14 µM)	0.06 (≈ 0.0941 µM)	0.25 (≈ 0.392 µM)	0.03 (≈ 0.047 µM)	2 (≈ 3.14 µM)
CC(C)(O/N=C(\C(=O)NC1C(=O)N2C(C(=O)[O-])=C(CSc3nc(N)cc(N)[n+]3-c3ccc(O)cc3)CSC12)c1cnc(N)s1)C(=O)O (configuration not stated)	0.25 (≈ 0.356 µM)	2 (≈ 2.85 µM)	0.13 (≈ 0.185 µM)	1 (≈ 1.42 µM)	0.13 (≈ 0.185 µM)	0.5 (≈ 0.712 µM)	–	2 (≈ 2.85 µM)	2 (≈ 2.85 µM)	0.25 (≈ 0.356 µM)	0.5 (≈ 0.712 µM)	0.06 (≈ 0.0855 µM)	4 (≈ 5.7 µM)
Cc1c(N)nc(SCC2=C(C(=O)[O-])N3C(=O)C(NC(=O)/C(=N\OC(C)(C)C(=O)O)c4cnc(N)s4)C3SC2)[n+]2nc(C)n(C)c12 (configuration not stated)	0.13 (≈ 0.192 µM)	1 (≈ 1.48 µM)	0.13 (≈ 0.192 µM)	4 (≈ 5.91 µM)	0.13 (≈ 0.192 µM)	0.5 (≈ 0.739 µM)	–	2 (≈ 2.96 µM)	8 (≈ 11.8 µM)	0.25 (≈ 0.369 µM)	0.25 (≈ 0.369 µM)	0.03 (≈ 0.0443 µM)	8 (≈ 11.8 µM)
C[n+]1cc(Cc2ccccc2)c(N)nc1SCC1=C(C(=O)[O-])N2C(=O)C(NC(=O)/C(=N\OC(C)(C)C(=O)O)c3cnc(N)s3)C2SC1 (configuration not stated)	0.06 (≈ 0.0859 µM)	1 (≈ 1.43 µM)	0.5 (≈ 0.716 µM)	8 (≈ 11.4 µM)	0.06 (≈ 0.0859 µM)	0.5 (≈ 0.716 µM)	–	2 (≈ 2.86 µM)	16 (≈ 22.9 µM)	0.25 (≈ 0.358 µM)	0.5 (≈ 0.716 µM)	0.03 (≈ 0.0429 µM)	8 (≈ 11.4 µM)
Cc1c(N)nc(SCC2=C(C(=O)[O-])N3C(=O)C(NC(=O)/C(=N\OC(C)(C)C(=O)O)c4cnc(N)s4)C3SC2)[n+]2ncn(C)c12 (configuration not stated)	0.06 (≈ 0.0905 µM)	1 (≈ 1.51 µM)	0.06 (≈ 0.0905 µM)	2 (≈ 3.02 µM)	0.06 (≈ 0.0905 µM)	0.25 (≈ 0.377 µM)	–	2 (≈ 3.02 µM)	4 (≈ 6.04 µM)	0.13 (≈ 0.196 µM)	0.25 (≈ 0.377 µM)	0.02 (≈ 0.0302 µM)	8 (≈ 12.1 µM)
CC(C)(O/N=C(\C(=O)NC1C(=O)N2C(C(=O)O)=C(CSc3nccc(N)n3)CSC12)c1cnc(N)s1)C(=O)O (configuration not stated)	1 (≈ 1.68 µM)	8 (≈ 13.5 µM)	0.063 (≈ 0.106 µM)	8 (≈ 13.5 µM)	0.5 (≈ 0.841 µM)	1 (≈ 1.68 µM)	–	16 (≈ 26.9 µM)	16 (≈ 26.9 µM)	1 (≈ 1.68 µM)	1 (≈ 1.68 µM)	0.5 (≈ 0.841 µM)	32 (≈ 53.8 µM)
Cn1cc[n+]2c(SCC3=C(C(=O)[O-])N4C(=O)C(NC(=O)/C(=N\OC(C)(C)C(=O)O)c5cnc(N)s5)C4SC3)nc(N3CCOCC3)cc12 (configuration not stated)	0.5 (≈ 0.697 µM)	8 (≈ 11.1 µM)	0.25 (≈ 0.348 µM)	4 (≈ 5.57 µM)	0.25 (≈ 0.348 µM)	0.5 (≈ 0.697 µM)	–	2 (≈ 2.79 µM)	8 (≈ 11.1 µM)	0.25 (≈ 0.348 µM)	0.5 (≈ 0.697 µM)	0.06 (≈ 0.0836 µM)	8 (≈ 11.1 µM)

Further compounds by falling MIC (Citrobacter freundii), results first:

MIC (Citrobacter freundii) [µg/mL]	MIC (Klebsiella aerogenes) [µg/mL]	MIC (Proteus vulgaris) [µg/mL]	MIC (Pseudomonas aeruginosa [1]) [µg/mL]	MIC (Klebsiella pneumoniae) [µg/mL]	MIC (Serratia marcescens) [µg/mL]	MIC (Staphylococcus aureus [2]) [µg/mL]	MIC [3] [µg/mL]	MIC (Pseudomonas aeruginosa [4]) [µg/mL]	MIC (Escherichia coli) [µg/mL]	MIC (Salmonella typhimurium) [µg/mL]	MIC (Enterobacter cloacae) [µg/mL]	MIC (Staphylococcus aureus [5]) [µg/mL]	Structure (SMILES)
8 (≈ 13.4 µM)	32 (≈ 53.7 µM)	2 (≈ 3.36 µM)	> 128	8 (≈ 13.4 µM)	16 (≈ 26.9 µM)	–	> 128	> 128	8 (≈ 13.4 µM)	64 (≈ 107 µM)	4 (≈ 6.72 µM)	> 128	CC(C)(O/N=C(\C(=O)NC1C(=O)N2C(C(=O)O)=C(CSc3nccc(O)n3)CSC12)c1cnc(N)s1)C(=O)O (configuration not stated)
0.25 (≈ 0.37 µM)	4 (≈ 5.92 µM)	0.25 (≈ 0.37 µM)	4 (≈ 5.92 µM)	0.13 (≈ 0.192 µM)	0.5 (≈ 0.74 µM)	–	1 (≈ 1.48 µM)	8 (≈ 11.8 µM)	0.13 (≈ 0.192 µM)	0.5 (≈ 0.74 µM)	0.06 (≈ 0.0888 µM)	2 (≈ 2.96 µM)	CN(C)c1cc2n(C)cc[n+]2c(SCC2=C(C(=O)[O-])N3C(=O)C(NC(=O)/C(=N\OC(C)(C)C(=O)O)c4cnc(N)s4)C3SC2)n1 (configuration not stated)
0.25 (≈ 0.347 µM)	1 (≈ 1.39 µM)	0.25 (≈ 0.347 µM)	2 (≈ 2.78 µM)	0.13 (≈ 0.181 µM)	1 (≈ 1.39 µM)	–	2 (≈ 2.78 µM)	4 (≈ 5.55 µM)	0.25 (≈ 0.347 µM)	0.5 (≈ 0.694 µM)	0.13 (≈ 0.181 µM)	4 (≈ 5.55 µM)	CC(C)(O/N=C(\C(=O)NC1C(=O)N2C(C(=O)[O-])=C(CSc3nc(N)cc(N)[n+]3-c3ccc(Cl)cc3)CSC12)c1cnc(N)s1)C(=O)O (configuration not stated)
0.13 (≈ 0.204 µM)	4 (≈ 6.26 µM)	0.13 (≈ 0.204 µM)	2 (≈ 3.13 µM)	0.06 (≈ 0.0939 µM)	0.25 (≈ 0.391 µM)	–	1 (≈ 1.57 µM)	4 (≈ 6.26 µM)	0.06 (≈ 0.0939 µM)	0.25 (≈ 0.391 µM)	0.02 (≈ 0.0313 µM)	4 (≈ 6.26 µM)	COc1cc(N)nc(SCC2=C(C(=O)[O-])N3C(=O)C(NC(=O)/C(=N\OC(C)(C)C(=O)O)c4cnc(N)s4)C3SC2)[n+]1C (configuration not stated)
0.13 (≈ 0.195 µM)	1 (≈ 1.5 µM)	0.25 (≈ 0.375 µM)	4 (≈ 6.01 µM)	0.06 (≈ 0.0901 µM)	0.5 (≈ 0.751 µM)	–	1 (≈ 1.5 µM)	4 (≈ 6.01 µM)	0.13 (≈ 0.195 µM)	0.5 (≈ 0.751 µM)	0.03 (≈ 0.0451 µM)	2 (≈ 3 µM)	CCCC[n+]1c(N)cc(N)nc1SCC1=C(C(=O)[O-])N2C(=O)C(NC(=O)/C(=N\OC(C)(C)C(=O)O)c3cnc(N)s3)C2SC1 (configuration not stated)
0.03 (≈ 0.0462 µM)	0.25 (≈ 0.385 µM)	0.06 (≈ 0.0923 µM)	2 (≈ 3.08 µM)	0.06 (≈ 0.0923 µM)	0.13 (≈ 0.2 µM)	–	2 (≈ 3.08 µM)	2 (≈ 3.08 µM)	0.06 (≈ 0.0923 µM)	0.13 (≈ 0.2 µM)	0.02 (≈ 0.0308 µM)	4 (≈ 6.16 µM)	CC(C)(O/N=C(\C(=O)NC1C(=O)N2C(C(=O)[O-])=C(CSc3nc(N)c4c([n+]3N)CCC4)CSC12)c1cnc(N)s1)C(=O)O (configuration not stated)
0.03 (≈ 0.0492 µM)	0.5 (≈ 0.82 µM)	0.03 (≈ 0.0492 µM)	1 (≈ 1.64 µM)	0.03 (≈ 0.0492 µM)	0.13 (≈ 0.213 µM)	–	2 (≈ 3.28 µM)	2 (≈ 3.28 µM)	0.06 (≈ 0.0984 µM)	0.13 (≈ 0.213 µM)	0.02 (≈ 0.0328 µM)	8 (≈ 13.1 µM)	CC(C)(O/N=C(\C(=O)NC1C(=O)N2C(C(=O)[O-])=C(CSc3nc(N)cc[n+]3N)CSC12)c1cnc(N)s1)C(=O)O (configuration not stated)
